Source: article PMC6336391 (Journal of the American Chemical Society, 2018)
Values joined by “and” are separate entries in the source; they are usually repeats but may differ in a detail not shown here. Equal entries are not always repeated. Where two headings read alike, the source gives them in different places.

Tests used:
bovine serum albumin [1] = biological target: T1, bovine serum albumin (Bos taurus, UniProt P02769); assay: Bovine serum albumin binding by tryptophan fluorescence quenching
[2] = system: RAW 264.7 murine macrophage cells; assay: MTT cytotoxicity in RAW 264.7 cells with added BSA; format: cell-based
Method in brief: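 MTT viability assay in murine RAW 264.7 macrophages with added bovine serum albumin. Test compounds were screened under both non-illuminated and illuminated conditions.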

A549 cells = assay: MTT toxicity in A549 cells with added BSA; format: cell-based, human; conditions: BSA 0.6 mM
Method in brief: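 MTT viability assay in human A549 alveolar adenocarcinoma cells with added BSA (0.6 mM). Test compounds were tested under non-illuminated and illuminated conditions. Percent viability was plotted against concentration. IC50 was fitted by four-parameter nonlinear regression, only where viability fell by at least 50%.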

TNF-α [3] = assay: Suppression of LPS-induced TNF-α production in RAW 264.7 cells; format: cell-based, murine; conditions: BSA 0.6 mM; for effect on TNF-α: LPS 1 μg/mL
Method in brief: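 RAW 264.7 murine macrophages with added BSA (0.6 mM) and test compound, kept either illuminated or dark. Plates were then treated with LPS (1 μg/mL final) for 1 h. TNF-α in each well's supernatant was measured by commercial ELISA. Means ± SEM from three independent experiments. Two-way ANOVA with Tukey post hoc tests against the LPS control and illuminated versus dark.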

HUVECs = assay: MTT cytotoxicity in normal human cells; format: cell-based; conditions: up to 100 μM
TNF-α [4] = conditions: RAW 264.7 murine macrophages; cited from earlier work
bovine serum albumin [5] = biological target: T1, bovine serum albumin; conditions: 22 °C, cited from earlier work
[6] = read-out: IC50 RAW 264.7, non-illuminated
[7] = read-out: IC50 A549, non-illuminated

T1 sequence (P02769 25-607): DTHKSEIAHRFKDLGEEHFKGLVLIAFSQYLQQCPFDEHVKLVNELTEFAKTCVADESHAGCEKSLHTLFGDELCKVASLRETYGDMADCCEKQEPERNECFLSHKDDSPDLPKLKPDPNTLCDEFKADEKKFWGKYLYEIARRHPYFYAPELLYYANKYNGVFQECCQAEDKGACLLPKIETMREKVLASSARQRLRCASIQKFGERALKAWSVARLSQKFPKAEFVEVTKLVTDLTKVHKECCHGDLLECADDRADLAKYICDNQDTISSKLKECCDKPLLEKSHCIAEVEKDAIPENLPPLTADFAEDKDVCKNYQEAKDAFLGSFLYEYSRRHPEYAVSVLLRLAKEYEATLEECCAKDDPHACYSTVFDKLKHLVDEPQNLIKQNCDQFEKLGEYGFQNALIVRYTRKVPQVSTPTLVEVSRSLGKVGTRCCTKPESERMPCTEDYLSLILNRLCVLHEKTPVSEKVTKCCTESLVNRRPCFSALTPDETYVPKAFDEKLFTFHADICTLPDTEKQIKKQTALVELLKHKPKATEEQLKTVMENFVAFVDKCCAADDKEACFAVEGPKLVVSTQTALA

Question: Which results are given for 3-hydroxybenzo[g]quinolone [Compound 1]?
Answer: KSV (binding constant with BSA) (bovine serum albumin [1]; 22 °C, 4% DMSO:Tris buffer pH 7.4, 0.1 M NaCl): 2.9e+06 M⁻¹; Ka (ibuprofen) (bovine serum albumin [1]; 22 °C, in the presence of ibuprofen (Site II)): 980000 M⁻¹; Ka (warfarin) (bovine serum albumin [1]; 22 °C, in the presence of warfarin (Site I)): 610000 M⁻¹; fold stronger binding to BSA than Flav-1 (bovine serum albumin [1]; relative to Flav-1): approximately 900 fold; IC50 [2, 6]: 40.2 ± 1.44 µM; IC50 (A549 cells; [7]): > 100 µM; TNF-α level (TNF-α [3]; 80 nM, illuminated (blue LED array, 1 hr), LPS 1 μg/mL 1 h): almost completely suppressed; effect on TNF-α (TNF-α [3]; non-illuminated): dose-dependent decrease; cell viability (HUVECs): greater than 50%

Question: With `NCC(=O)O.[C-]#[O+].[C-]#[O+].[C-]#[O+].[Cl][Ru]` [CORM-3] as the compound, how does the “concentration at which effects on TNF-α expression start” value (TNF-α [4]) read?
Answer: The value was 10 µM.

Question: For `O=C(Nc1cc2ccccc2cc1C(=O)O)c1ccccc1` [Compound 3, 3-(benzoylamino)-2-naphthalenecarboxylic acid], which IC50 ([2]; Mus musculus, RAW264.7, read-out: IC50 RAW 264.7, non-illuminated) is on record?
Answer: The IC50 was greater than 100 µM.

Question: And the IC50 [2, 6]?
Answer: Its IC50 is greater than 100 µM.

Question: What about the IC50 (A549 cells; Homo sapiens, A549, read-out: IC50 A549, non-illuminated) of the same compound?
Answer: The IC50 was greater than 100 µM.

Question: And the IC50 (A549 cells; [7])?
Answer: Its IC50 is greater than 100 µM.

Question: And the “IC50 A549 (illuminated)” value (A549 cells; visible light illumination (in situ CO release))?
Answer: Its value is “non-toxic”.

Question: And the “effect on TNF-α” value (TNF-α [3]; illuminated)?
Answer: The value was “lack of any effect”.

Question: With `O=c1c(O)c(-c2ccccc2)oc2cc3ccccc3cc12` [Flav-1, 3-hydroxybenzo[g]flavone, reference compound] as the compound, how does the “IC50 RAW 264.7” value ([2]; non-illuminated) read?
Answer: Its value is “nontoxic”.

Question: What about the IC50 [2, 6] of the same compound?
Answer: Its IC50 is greater than 100 µM.

Question: And the “Ka (ibuprofen)” value (bovine serum albumin [5]; in the presence of ibuprofen)?
Answer: Its value is 2600 M⁻¹.

Question: And the “Ka (warfarin)” value (bovine serum albumin [5]; in the presence of warfarin)?
Answer: Its value is 360 M⁻¹.

Question: What about the IC50 (A549 cells; [7]) of the same compound?
Answer: Its IC50 is 82 µM and 81.9 µM.

Question: And the cell viability (HUVECs)?
Answer: Its cell viability is “greater than 50%”.

Question: Which “concentration at which effects on TNF-α expression start” value (TNF-α [4]) does the source give for “BSA-Ru(CO)2 conjugate: adduct formed by albumin binding of CORM-3” here?
Answer: Its value is 4.5 µM.
